In ChEMBL document CHEMBL3352816, “Synthesis and antiproliferative activity of imidazo[2,1-b][1,3,4]thiadiazole derivatives” (Bioorg Med Chem Lett, 2014):
Active and inactive are the calls of the source. No cut-off for these calls is given here.

How the values were obtained:
[1] = system: REH; assay: Induction of apoptosis in human REH cells assessed as induction of ROS production at 1 uM after 60 mins by flow cytometric analysis (reference value: 0.09 %); assay type: functional
[2] = system: REH; assay: Induction of apoptosis in human REH cells assessed as induction of ROS production at 100 nM after 10 mins by flow cytometric analysis (reference value: 0.33 %); assay type: functional
[3] = system: REH; assay: Induction of apoptosis in human REH cells assessed as induction of ROS production at 1 uM after 10 mins by flow cytometric analysis (reference value: 0.33 %); assay type: functional
[4] = system: REH; assay: Induction of apoptosis in human REH cells assessed as induction of ROS production at 5 uM after 10 mins by flow cytometric analysis (reference value: 0.33 %); assay type: functional
[5] = system: REH; assay: Induction of apoptosis in human REH cells assessed as reduction of KU70 protein expression at 1 uM after 48 hrs by Western blot analysis; assay type: functional, cell-based
How it was run: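 Reh cells exposed 48 h to 500 nM or 1 µM, with DMSO-treated cells as control; cell lysates probed by western blot with specific primary antibodies against KU70, PARP1, caspases 3, 8 and 9, BID and FAS; tubulin shown as loading reference.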

[6] = system: REH; assay: Induction of apoptosis in human REH cells assessed as PARP cleavage after 48 hrs by Western blot analysis; assay type: functional, cell-based
How it was run: (§1)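 Reh cell lysates were prepared after 48 h treatment at 500 nM and 1 µM, with DMSO-treated cells as control. Western blotting used primary antibodies against KU70, PARP1, caspase 3, BID, caspase 9, FAS and caspase 8, with tubulin also probed.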

[7] = system: REH; assay: Induction of apoptosis in human REH cells assessed as reduction of BID at 1 uM after 48 hrs by Western blot analysis; assay type: functional, cell-based; how it was run: as §1
[8] = system: REH; assay: Induction of apoptosis in human REH cells assessed as change in caspase 9 expression at 1 uM after 48 hrs by Western blot analysis; assay type: functional, cell-based; how it was run: as §1
[9] = system: REH; assay: Induction of apoptosis in human REH cells assessed as caspase 8 cleavage after 48 hrs by Western blot analysis; assay type: functional, cell-based; how it was run: as §1
[10] = Growth inhibition of human NSCLC cells; assay type: functional
[11] = Growth inhibition of human Colon cancer cells; assay type: functional; settings: Cancer cell lines
[12] = Growth inhibition of human CNS cancer cells; assay type: functional; settings: Cancer cell lines
[13] = Growth inhibition of human Melanoma cells; assay type: functional; settings: Melanoma cell
[14] = Growth inhibition of human Ovarian cancer cells; assay type: functional; settings: Cancer cell lines
[15] = Growth inhibition of human Renal cancer cells; assay type: functional; settings: Cancer cell lines
[16] = Growth inhibition of human Prostate cancer cells; assay type: functional; settings: Cancer cell lines
[17] = Growth inhibition of human Breast cancer cells; assay type: functional; settings: Cancer cell lines
[18] = system: REH; assay: Cytotoxicity against human REH cells assessed as reduction in cell viability after 24 to 72 hrs by trypan blue exclusion assay; assay type: functional, cell-based
How it was run: (§2)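 Reh, K562 and Nalm6 leukemic cells were treated with 10, 50, 100 and 250 µM or with 0.1, 0.5, 1, 5 and 10 µM (compounds dissolved in DMSO). Viability was scored by trypan blue after 24, 48 and 72 h. DMSO-treated cells served as vehicle control.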

[19] = system: NALM-6; assay: Cytotoxicity against human NALM6 cells assessed as reduction in cell viability after 24 to 72 hrs by trypan blue exclusion assay; assay type: functional, cell-based; how it was run: as §2
[20] = system: REH; assay: Cytotoxicity against human REH cells assessed as reduction in cell viability at 0.1 to 10 uM by trypan blue exclusion assay; assay type: functional, cell-based; settings: TDE = time-dependent effect; how it was run: as §2
[21] = system: K562; assay: Cytotoxicity against human K562 cells assessed as reduction in cell viability at 0.1 to 10 uM by trypan blue exclusion assay; assay type: functional, cell-based; settings: TDE = time-dependent effect; how it was run: as §2
[22] = system: REH; assay: Cytotoxicity against human REH cells assessed as reduction in cell viability at 5 to 10 uM after 48 to 72 hrs by MTT assay; assay type: functional, cell-based
How it was run: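 MTT viability read-out in leukemic cells treated with 10, 50, 100 and 250 µM or with 0.1, 0.5, 1, 5 and 10 µM. Cells harvested after 48 and 72 h. Compounds dissolved in DMSO.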

[23] = system: HEK293; assay: Cytotoxicity against HEK293 cells assessed as induction of cell death at 3 uM after 24 to 72 hrs by live-dead cell assay; assay type: cell-based; settings: human, hek293, 3 µM; in the assay text read “24 to 48 hrs” for “24 to 72 hrs”
How it was run: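 Reh leukemic and 293T human kidney epithelial cells were treated at 3 µM and compared by live-dead cell assay at 24 and 48 h.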

[24] = system: REH; assay: Cytotoxicity against human REH cells assessed as reduction in cell viability at 3 uM after 24 to 72 hrs by trypan blue exclusion assay; assay type: functional, cell-based
[25] = system: REH; assay: Cell cycle arrest in human REH cells assessed as accumulation at subG1 phase after 48 hrs using propidium iodide by FACS analysis; assay type: functional, cell-based
How it was run: (§3)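 Reh and Nalm6 cells exposed 48 h to 0.1, 0.5, 1 and 5 µM, harvested, stained with propidium iodide and analysed by flow cytometry. Gated fractions were sub G1, G1, S and G2. DMSO-treated cells served as vehicle control. Three independent experiments for Reh and two for Nalm6.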

[26] = system: REH; assay: Cell cycle arrest in human REH cells assessed as reduction of cells in G2/M phase after 48 hrs using propidium iodide by FACS analysis; assay type: functional, cell-based; how it was run: as §3
[27] = system: REH; assay: Cell cycle arrest in human REH cells assessed as reduction of cells in S phase after 48 hrs using propidium iodide by FACS analysis; assay type: functional, cell-based; how it was run: as §3
[28] = Cell cycle arrest in human NALM6 cells assessed as accumulation at subG1 phase after 48 hrs using propidium iodide by FACS analysis; assay type: functional, cell-based; settings: NALM-6; how it was run: as §3
[29] = Cell cycle arrest in human NALM6 cells assessed as reduction of cells in G2/M phase after 48 hrs using propidium iodide by FACS analysis; assay type: functional, cell-based; settings: NALM-6; how it was run: as §3
[30] = system: REH; assay: Induction of apoptosis in human REH cells assessed as viable cells at 1 uM after 48 hrs using annexin-v-FITC/propidium iodide by FACS analysis (reference value: 88.41 %); assay type: functional; settings: read-out: Activity
[31] = system: REH; assay: Induction of apoptosis in human REH cells assessed as loss of mitochondrial membrane potential at 1 uM after 48 hrs using Jc-1 staining by flow cytometric analysis; assay type: functional, cell-based
How it was run: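 Mitochondrial membrane potential in Reh cells after 48 h at 0.1, 0.5, 1 and 5 µM. Cells stained with JC-1 and analysed by flow cytometry as the ratio of red (aggregate) to green (monomer) fluorescent cells. 2,4-DNP-treated cells served as positive control.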

[32] = system: REH; assay: Induction of apoptosis in human REH cells assessed as induction of ROS production at 1 uM after 10 mins by flow cytometric analysis (reference value: 0.09 %); assay type: functional
[33] = system: REH; assay: Induction of apoptosis in human REH cells assessed as induction of ROS production at 1 uM after 15 mins by flow cytometric analysis (reference value: 0.09 %); assay type: functional
[34] = system: REH; assay: Induction of apoptosis in human REH cells assessed as induction of ROS production at 1 uM after 30 mins by flow cytometric analysis (reference value: 0.09 %); assay type: functional

O=Cc1c(-c2ccc(Br)cc2)nc2sc(Cc3ccccc3)nn12
Activity [1]: 0.12% | Activity [2]: 0.77% | Activity [3]: 0.28% | Activity [4]: 0.62% | Activity [5]: Active | Activity [6]: Dose-dependent effect | Activity [7]: Active | Activity [8]: inactive | Activity [9]: Active | GI50 [10]: 4.2 µM | LC50 (concentration killing 50% of cells) [10]: 95.5 µM | TGI [10]: 30.2 µM | GI50 [11]: 2.2 µM | TGI [11]: 10 µM | CC50 ([11]; read-out: LC50 (the source's name)): 81.3 µM | GI50 [12]: 2.2 µM | LC50 [12]: 64.6 µM | TGI [12]: 7.4 µM | GI50 [13]: 3.2 µM | LC50 [13]: 81.3 µM | TGI [13]: 19.5 µM | GI50 [14]: 4.2 µM | TGI [14]: 41.7 µM | GI50 [15]: 3.2 µM | LC50 [15]: 93.3 µM | TGI [15]: 20 µM | GI50 [16]: 3 µM | TGI [16]: 24.6 µM | GI50 [17]: 3.5 µM | TGI [17]: 28.2 µM | Activity [18]: Dose-dependent effect | Activity [19]: Dose-dependent effect | Activity [20]: tde | Activity [21]: tde | Activity [22]: Active | Activity [23]: Non-toxic | Activity [24]: Active | Activity [25]: Dose-dependent effect | Activity [26]: Dose-dependent effect | Activity [27]: Dose-dependent effect | Activity [28]: Dose-dependent effect | Activity [29]: Dose-dependent effect | viability at 1 µM [30]: 5.23% | Activity [31]: Dose-dependent effect | Activity [32]: 0.36% | Activity [33]: 0.09% | Activity [34]: 0.06%
